Only some compounds are listed: those with a hit (about 1.6% of all), similar ones and a draw of the others.
TRAIL sens C8: caspase-8 TRAIL sensitization; NB7+C8 cells + TRAIL, ATPlite viability luminescence; inhibition (viability loss, TRAIL sensitization), % at 10 µM; 1% of 360,000 active;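 active means compounds causing at least 50% loss of cell viability in the single-dose screen, relative to plate controls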
PPC-1+TRAIL kill: PPC-1 cancer cell killing with TRAIL present; PPC-1 cells + TRAIL, ATPLite viability luminescence; cell killing (% activity), % at 4 µM or 5 µM; 0.41% of 220,000 active; AID 1443;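 active means cell killing above 50% in the first pass at 4 µM, then a duplicate retest at 5 µM averaging 50% or more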;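 further: plate controls were cells with TRAIL plus DMSO for no effect and medium-only wells lacking cells for full effect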
FLuc act counter: affects firefly luciferase, flagging false hits in luciferase stimulation screens; P08659; ATPlite luciferase biochemical, luminescence, 10 min; 0 = ATP-free wells, 1 = DMSO control; activation factor at 10 µM; 200,000 tested, under 10 active;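 active means luciferase activation factor, scaled between plate controls, of at least 2 with compound at 10 µM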
Target sequence (P08659 whole entry, looked up): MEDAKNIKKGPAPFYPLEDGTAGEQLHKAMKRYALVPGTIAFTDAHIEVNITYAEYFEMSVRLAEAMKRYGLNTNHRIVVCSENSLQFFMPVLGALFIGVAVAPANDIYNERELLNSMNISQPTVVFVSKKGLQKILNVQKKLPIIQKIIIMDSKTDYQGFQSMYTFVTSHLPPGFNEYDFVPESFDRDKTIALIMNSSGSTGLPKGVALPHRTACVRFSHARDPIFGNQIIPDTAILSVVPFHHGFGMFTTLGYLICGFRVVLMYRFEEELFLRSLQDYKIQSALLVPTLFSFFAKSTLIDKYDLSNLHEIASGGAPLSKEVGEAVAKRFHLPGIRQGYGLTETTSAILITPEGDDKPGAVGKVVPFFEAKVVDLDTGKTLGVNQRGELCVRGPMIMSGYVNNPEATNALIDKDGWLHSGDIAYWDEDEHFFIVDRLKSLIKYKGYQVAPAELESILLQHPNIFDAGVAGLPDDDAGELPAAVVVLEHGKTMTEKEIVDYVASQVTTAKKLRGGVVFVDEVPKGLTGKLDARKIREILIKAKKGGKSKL
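Material: luciferase plus luciferin reagent, cell-free. Medium: PBS buffer for ATP. Also added: ATP substrate, dispensed from a 10.24 µM working solution in PBS. Doses: test compounds dosed from 2 mM stocks in 100% DMSO. Incubation: 10 min post-reagent at room temperature. Technique: light output (luminescence). Read-out basis: luminescence gain marking luciferase activators.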
Platelet DG rel: platelet dense granule release activity; human platelet-rich plasma, SFLLRN dense granule ATP release, luminescence; inhibition, %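 (compounds screened at 7.5 µM in platelet-rich plasma)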; 0.22% of 300,000 active; AID 1663;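 active means mean replicate score, as percent of positive control, at or above 50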
FLuc inhib CS: counter-screen for luciferase assay inhibitors: firefly luciferase inhibition | ATPLite firefly luciferase biochemical luminescence, 10 min | P08659 | 1.5% of 200,000 active | inhibition, % at 10 µM | AID 1006;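 active means inhibition above about 50% when tested at 10 µM, limit read from the data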
Active calls of the source: *.

C#CCN1C(=O)S/C(=C/c2cc(C)n(CC)c2C)C1=O was read as TRAIL sens C8 10.2, PPC-1+TRAIL kill 26.8, FLuc act counter 0.7, Platelet DG rel -9.8 and FLuc inhib CS 25.7.
`O=C(Nc1nc2ccccc2s1)c1ccc(F)cc1` gave TRAIL sens C8 45.8, PPC-1+TRAIL kill 27.7, FLuc act counter 0.4, Platelet DG rel 7.1 and FLuc inhib CS 63.7*.
COc1ccc(S(=O)(=O)NC(=O)C2(C)CCN2C(=O)Cc2cc(F)ccc2F)cc1 (stereo not drawn) was read as TRAIL sens C8 -9.1.
For COc1ccc(-c2cc(C(=O)N3CCN(c4ccccc4)CC3)c3ccccc3n2)cc1 the results were TRAIL sens C8 41.6, PPC-1+TRAIL kill 18.9, FLuc act counter 0.4, Platelet DG rel -3.8 and FLuc inhib CS 63.9*.
CC1CCCCN1Cc1nc2c(c(=O)n(C)c(=O)n2C)n1CCCc1ccccc1 (stereo not drawn) was read as TRAIL sens C8 16.9 and Platelet DG rel 55.5*.
`Cc1cc(C)n2nc(C(=O)Nc3ccc4c(c3)OCCO4)nc2n1` gave TRAIL sens C8 50.8*.
CCCn1c(C)cc(C(=O)COC(=O)c2cc(=O)[nH]c3ccccc23)c1C was read as TRAIL sens C8 57.5*.
For Cn1c(-c2ccccc2F)cc2onc(-c3ccccc3)c2c1=O the results were TRAIL sens C8 62.5*.
NC(c1csc(NC(=O)Nc2ccc(OC(F)(F)F)cc2)n1)C1CCCCC1 (stereo not drawn) was read as TRAIL sens C8 85.4*.
Cc1ccccc1CNC(=O)c1csc([C@@H]2C[C@H](O)[C@@H](CO)O2)n1 was read as TRAIL sens C8 5.8.
`Cc1cnc(NC(=O)CCNC(=O)c2ccccc2Cl)s1` gave TRAIL sens C8 -6.1, PPC-1+TRAIL kill 1.8, FLuc act counter 1, Platelet DG rel -1.0 and FLuc inhib CS -0.4.
Screening CC(C)C[C@H]1CN([C@@H](Cc2ccc(O)cc2)CN2CCC[C@H]2CN2C(=O)C(=O)NC[C@@H]2Cc2ccccc2)C(=O)C(=O)N1CC1CCCCCC1 returned TRAIL sens C8 -1.7.
CC(C)(C)OC(=O)N/N=C/c1c[nH]c2ccccc12 was read as TRAIL sens C8 17.3, PPC-1+TRAIL kill -6.9, FLuc act counter 0.5, Platelet DG rel 2.5 and FLuc inhib CS 53.7*.
For COc1ccc(-c2cc(C(=O)N3CCN(c4ccccc4O)CC3)c3ccccc3n2)cc1 the results were TRAIL sens C8 63.3*.
`CNC(=O)C[C@H]1C(=O)N(C2CCCCC2)C[C@@H]1c1ccc(Br)cc1` gave TRAIL sens C8 -18.5.
`Cc1cc(NC(=O)c2ccc(F)cc2)no1` gave TRAIL sens C8 11.8 and Platelet DG rel 4.4.
For CC(C)c1ccc(NC(=O)Nc2nc(C(N)c3ccccc3)cs2)cc1 (stereo not drawn) the results were TRAIL sens C8 26.6.
`COc1ccc(CN2C[C@@H](CO)O[C@@H](n3cnc4c(NCCN(C)C)ncnc43)C2)cc1` gave TRAIL sens C8 5.1.
`Cc1cc(N)n2ncc(-c3ccc(Cl)cc3)c2n1` gave TRAIL sens C8 7.7, PPC-1+TRAIL kill 23.5, FLuc act counter 1, Platelet DG rel 5.0 and FLuc inhib CS -4.6.
`O=C(O/N=C1\CCCc2ccccc21)c1cccc(Cl)c1` gave TRAIL sens C8 -2.6, PPC-1+TRAIL kill 30.7, FLuc act counter 0.5, Platelet DG rel -0.6 and FLuc inhib CS 49.5.
Screening Cc1cccc(NC(=O)c2onc3c2CCCC3)n1 returned TRAIL sens C8 86.1*, PPC-1+TRAIL kill 80.8*, FLuc act counter 0.1, Platelet DG rel 21.4 and FLuc inhib CS 92.4*.
CC(C)CNc1ncnc2c1ncn2[C@H]1CN(Cc2ccc3c(c2)OCO3)C[C@@H](CO)O1 was read as TRAIL sens C8 -6.1.
O=C(Nc1ccc(Cl)c(S(=O)(=O)N2CCOCC2)c1)c1ccc(OCC2CCCO2)cc1 (stereo not drawn) was read as TRAIL sens C8 51.1*, PPC-1+TRAIL kill 11.0, FLuc act counter 0.9, Platelet DG rel 9.7 and FLuc inhib CS 5.0.
For CC(=O)n1cc(N(C(=O)CCl)c2ccc(Cl)cc2)c2ccccc21 the results were TRAIL sens C8 93.9*, PPC-1+TRAIL kill 38.6 and Platelet DG rel -2.7.
`Nc1ccc(-n2nc3ccccc3n2)cc1` gave TRAIL sens C8 11.8 and Platelet DG rel 1.2.
N#C/C(=C/c1cccs1)c1nc2ccccc2[nH]1 was read as TRAIL sens C8 26.7, PPC-1+TRAIL kill 36.7, FLuc act counter 1, Platelet DG rel 2.3 and FLuc inhib CS 3.3.
For CCOc1ccc2nc(NC(=O)c3cccnc3)sc2c1 the results were TRAIL sens C8 35.0, PPC-1+TRAIL kill 33.4, FLuc act counter 0.4, Platelet DG rel 22.1 and FLuc inhib CS 60.1*.
Cc1ccc(Cl)cc1-c1cc(C(=O)N2CCc3ccccc3C2)[nH]n1 was read as TRAIL sens C8 -6.0.
O=C(Nc1cccc(O)c1)c1ccc(C(F)(F)F)cc1 was read as TRAIL sens C8 33.7, PPC-1+TRAIL kill 15.5, FLuc act counter 0.4, Platelet DG rel 7.7 and FLuc inhib CS 57.0*.
Screening Cc1cc(NC(=O)c2ccc(C(C)(C)C)cc2)no1 returned TRAIL sens C8 69.9*.
For Cc1ccccc1/C=C/c1nc2ccccc2c(=O)[nH]1 the results were TRAIL sens C8 53.8*, PPC-1+TRAIL kill 25.0 and Platelet DG rel 9.2.
Screening CCn1cc([N+](=O)[O-])c(C(=O)Nc2ccc3c(c2)OCCO3)n1 returned TRAIL sens C8 28.1, PPC-1+TRAIL kill 21.9, FLuc act counter 0.4, Platelet DG rel 3.0 and FLuc inhib CS 56.0*.
Cc1cc(C)c2nc(C)cc(N/N=C/c3ccc(O)cc3)c2c1 was read as TRAIL sens C8 81.4* and Platelet DG rel -6.4.
`COc1cc(SC)ccc1C(=O)Nc1nc2ccccc2[nH]1` gave TRAIL sens C8 96.1* and Platelet DG rel 96.2*.
`C(=N\N=C\c1ccccc1)/c1ccccc1` gave TRAIL sens C8 -6.9, PPC-1+TRAIL kill 35.8, FLuc act counter 0.2, Platelet DG rel -4.1 and FLuc inhib CS 78.7*.
For Cc1ccc(NC2=C(N3CCOCC3)C(=O)c3ccccc3C2=O)cc1 the results were TRAIL sens C8 55.6*, PPC-1+TRAIL kill 4.3, FLuc act counter 0.4, Platelet DG rel -4.5 and FLuc inhib CS 56.0*.
Screening Cc1nnc(SCC(=O)NC2(C#N)CCCCC2)n1N returned TRAIL sens C8 -0.1.
Screening COc1ccccc1N(C(=O)CCl)c1cn(C(C)=O)c2ccccc12 returned TRAIL sens C8 92.5*, PPC-1+TRAIL kill 22.6 and Platelet DG rel 0.5.
CC(C)C(=O)Nc1cccc(C(=O)Nc2ccccc2C(=O)O)c1 was read as TRAIL sens C8 28.1, PPC-1+TRAIL kill -6.1, FLuc act counter 0.4, Platelet DG rel 2.8 and FLuc inhib CS 60.6*.
Screening O=C(Nc1c(-c2ccc(Cl)cc2)[nH][nH]c1=O)c1ccc(Br)cc1 returned TRAIL sens C8 -10.8.

High-throughput results deposited in PubChem BioAssay by several laboratories.
